Experimental data from ChEMBL document CHEMBL1126796, “2-(Alkylamino)nicotinic acid and analogs. Potent angiotensin II antagonists” (J Med Chem, 1993).

How the values were obtained:
[1] = Tmax value after oral dose of 0.3 mg/kg; type: ADME, organism-based; parameters: dose 0.3 mg/kg, route oral; details: in vivo
Summary of the method: (§1)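 Male Sprague-Dawley-derived rats. Compound was given in normal saline at 1 mL/kg, either as a slow iv bolus into the jugular vein or orally by gavage. Plasma underwent liquid-liquid extraction and reverse-phase HPLC. Terminal elimination half-life and time of observed peak concentration were taken from the profiles.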

[2] = Volume of distribution of the terminal phase (= CLp+ plasma elimination rate constant) after intravenous dose of 3 mg/kg; type: ADME, organism-based; parameters: dose 3 mg/kg, route intravenous; details: read-out: Vbeta
Summary of the method: (§2)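 Jugular-vein slow iv bolus (normal saline, 1 mL/kg) in male Sprague-Dawley-derived rats. Plasma was sampled via the tail vein at 0.1–24 h and measured by reverse-phase HPLC after liquid-liquid extraction. Central volume was taken as dose divided by plasma concentration at time zero. Terminal-phase volume was derived from clearance and the plasma elimination rate constant.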

[3] = Cmax value after oral dose of 0.1 mg//kg; type: ADME, organism-based; parameters: dose 0.1 mg//kg, route oral; details: in vivo
Summary of the method: (§3)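 Male Sprague-Dawley-derived rats were dosed with compound in normal saline (1 mL/kg), by gavage or as a slow IV bolus into the jugular vein. Heparinized tail-vein blood was taken at 0.25-24 h, extracted liquid-liquid and assayed by reverse-phase HPLC. Cmax is the observed peak concentration and AUC is mean (SEM). F compares oral with IV AUC, corrected for dose and assuming dose proportionality.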

[4] = Volume of distribution of central compartment (= dose+ plasma concentration at time zero) after intravenous dose of 0.3 mg/kg; type: ADME, organism-based; parameters: dose 0.3 mg/kg, route intravenous; details: read-out: VI; summary of the method: as §2
[5] = system: Rattus norvegicus; experiment: % decrease in blood pressure after 4 hours at a dose of 1 mg/kg in male rats by using Renal artery hypertensive model; type: functional
Summary of the method: (§4)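 Male Sprague-Dawley rats (300-350 g) were made hypertensive by renal artery ligation and used on day 6 or 7 after ligation. Arterial pressure was measured from an indwelling femoral artery catheter, with blood pressure and heart rate recorded on line. Read-out is % decrease in blood pressure at 4 h, ±SEM, with number of rats.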

[6] = Plasma clearance after intravenous dose of 0.3 mg/kg; type: ADME, organism-based; parameters: dose 0.3 mg/kg, route intravenous; details: read-out: Clp
Summary of the method: (§5)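 Male Sprague-Dawley-derived rats received a slow iv bolus into the jugular vein of the compound in normal saline (1 mL/kg). Tail-vein heparinized blood was drawn from 0.1 to 24 h and assayed by reverse-phase HPLC after liquid-liquid extraction. Total plasma clearance was calculated as dose divided by AUC and reported as mean (SEM).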

[7] = biological target: T1, Type-1 angiotensin II receptor A (Rattus norvegicus, UniProt P25095); experiment: Binding affinity against angiotensin II receptor from rat liver
T1 sequence (P25095 whole entry): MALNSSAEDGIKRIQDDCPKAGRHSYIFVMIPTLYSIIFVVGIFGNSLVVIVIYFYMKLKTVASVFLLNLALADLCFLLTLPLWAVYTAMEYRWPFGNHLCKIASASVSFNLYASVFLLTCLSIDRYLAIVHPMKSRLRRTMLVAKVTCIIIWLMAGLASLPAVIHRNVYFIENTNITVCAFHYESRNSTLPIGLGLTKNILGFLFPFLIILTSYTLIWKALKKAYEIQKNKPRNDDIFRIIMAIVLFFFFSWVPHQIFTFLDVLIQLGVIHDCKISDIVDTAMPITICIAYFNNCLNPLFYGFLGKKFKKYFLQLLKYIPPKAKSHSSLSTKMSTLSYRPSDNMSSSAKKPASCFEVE
Summary of the method: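 Rat liver membranes were incubated with [125I]-saralasin to measure angiotensin II type 1 receptor binding. Nonspecific binding was defined with 1 µM angiotensin.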

[8] = system: Rattus norvegicus; experiment: % decrease in blood pressure after 24 hours at a dose of 0.1 mg/kg in male rats by using Furosemide-treated spontaneous hypertensive model; type: functional
Summary of the method: (§6)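 Male SHR, 20-24 weeks old, pretreated with furosemide 10 mg/kg sc at 22 and 4 h before the experiment; compound dosed orally. Arterial pressure was recorded from an indwelling femoral artery catheter with on-line blood pressure and heart rate analysis. Read-out is % fall in blood pressure at 4 h and at 24 h, ±SEM, with number of rats.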

[9] = system: Rattus norvegicus; experiment: % decrease in blood pressure after 4 hours in male rats at a dose of 0.01 mg/kg by using Renal artery hypertensive model; type: functional; summary of the method: as §4
[10] = system: Rattus norvegicus; experiment: % decrease in blood pressure after 4 hours in male rats at a dose of 0.3 mg/kg by using Renal artery hypertensive model; type: functional; summary of the method: as §4
[11] = Volume of distribution of central compartment (= dose+ plasma concentration at time zero) after intravenous dose of 3 mg/kg; type: ADME, organism-based; parameters: dose 3 mg/kg, route intravenous; details: read-out: VI; summary of the method: as §2
[12] = system: Rattus norvegicus; experiment: % decrease in blood pressure after 24 hours at a dose of 1 mg/kg in male rats by using Furosemide-treated spontaneous hypertensive model; type: functional; summary of the method: as §6
[13] = Plasma clearance after intravenous dose of 3 mg/kg; type: ADME, organism-based; parameters: dose 3 mg/kg, route intravenous; details: read-out: Clp; summary of the method: as §5
[14] = Tmax value after oral dose of 3 mg/kg; type: ADME, organism-based; parameters: dose 3 mg/kg, route oral; details: in vivo; summary of the method: as §1
[15] = Area under curve after oral dose of 3 mg/kg; type: ADME, organism-based; parameters: dose 3 mg/kg, route oral; details: in vivo; summary of the method: as §3
[16] = Area under curve after oral dose of 1 mg/kg; type: ADME, organism-based; parameters: dose 1 mg/kg, route oral; details: in vivo; summary of the method: as §3
[17] = system: Rattus norvegicus; experiment: % decrease in blood pressure after 4 hours in male rats at a dose of 0.03 mg/kg by using Renal artery hypertensive model; type: functional; summary of the method: as §4
[18] = Half-life period of compound after intravenous dose of 3 mg/kg; type: ADME, organism-based; parameters: dose 3 mg/kg, route intravenous; details: in vivo; summary of the method: as §1
[19] = Cmax value after oral dose of 0.3 mg/kg; type: ADME, organism-based; parameters: dose 0.3 mg/kg, route oral; details: in vivo; summary of the method: as §3
[20] = system: Rattus norvegicus; experiment: % decrease in blood pressure after 4 hours at a dose of 0.1 mg/kg in male rats by using Furosemide-treated spontaneous hypertensive model; type: functional; summary of the method: as §6
[21] = Half-life period after oral dose of 0.3 mg/kg; type: ADME, organism-based; parameters: dose 0.3 mg/kg, route oral; details: in vivo; summary of the method: as §3
[22] = Bioavailability after oral dose of 3 mg/kg; type: ADME, organism-based; details: eutheria, in vivo; summary of the method: as §3
[23] = Volume of distribution of the terminal phase (= CLp+ plasma elimination rate constant) after intravenous dose of 0.3 mg/kg; type: ADME, organism-based; parameters: dose 0.3 mg/kg, route intravenous; details: read-out: Vbeta; summary of the method: as §2
[24] = Half-life period after oral dose of 0.1 mg//kg; type: ADME, organism-based; details: in vivo; summary of the method: as §3
[25] = Half-life period of compound after intravenous dose of 0.3 mg/kg; type: ADME, organism-based; parameters: dose 0.3 mg/kg, route intravenous; details: in vivo; summary of the method: as §1
[26] = Bioavailability after oral dose of 0.3 mg/kg; type: ADME, organism-based; details: eutheria, in vivo; summary of the method: as §3
[27] = Half-life period of compound after intravenous dose of 1 mg/kg; type: ADME, organism-based; parameters: dose 1 mg/kg, route intravenous; details: in vivo; summary of the method: as §1
[28] = Cmax value after oral dose of 3 mg/kg; type: ADME, organism-based; parameters: dose 3 mg/kg, route oral; details: in vivo; summary of the method: as §3
[29] = Half-life period after oral dose of 1 mg/kg; type: ADME, organism-based; parameters: dose 1 mg/kg, route oral; details: in vivo; summary of the method: as §3
[30] = Volume of distribution of the terminal phase (= CLp+ plasma elimination rate constant) after intravenous dose of 1 mg/kg; type: ADME, organism-based; parameters: dose 1 mg/kg, route intravenous; details: read-out: Vbeta; summary of the method: as §2
[31] = Volume of distribution of central compartment (= dose+ plasma concentration at time zero) after intravenous dose of 1 mg/kg; type: ADME, organism-based; parameters: dose 1 mg/kg, route intravenous; details: read-out: VI; summary of the method: as §2
[32] = Cmax value after oral dose of 1 mg/kg; type: ADME, organism-based; parameters: dose 1 mg/kg, route oral; details: in vivo; summary of the method: as §3
[33] = Half-life period after oral dose of 3 mg/kg; type: ADME, organism-based; parameters: dose 3 mg/kg, route oral; details: in vivo; summary of the method: as §3
[34] = Bioavailability after oral dose of 1 mg/kg; type: ADME, organism-based; details: eutheria, in vivo; summary of the method: as §3
[35] = Area under curve after oral dose of 0.1 mg//kg; type: ADME; summary of the method: as §3
[36] = Bioavailability after oral dose of 0.1 mg//kg; type: ADME, organism-based; details: eutheria, in vivo; summary of the method: as §3
[37] = Area under curve after oral dose of 0.3 mg/kg; type: ADME, organism-based; parameters: dose 0.3 mg/kg, route oral; details: in vivo; summary of the method: as §3
[38] = Tmax value after oral dose of 0.1 mg//kg; type: ADME, organism-based; details: in vivo; summary of the method: as §1
[39] = Plasma clearance after intravenous dose of 1 mg/kg; type: ADME, organism-based; parameters: dose 1 mg/kg, route intravenous; details: read-out: Clp; summary of the method: as §5
[40] = Tmax value after oral dose of 1 mg/kg; type: ADME, organism-based; parameters: dose 1 mg/kg, route oral; details: in vivo; summary of the method: as §1
[41] = system: Rattus norvegicus; experiment: % decrease in blood pressure after 4 hours at a dose of 1 mg/kg in male rats by using Furosemide-treated spontaneous hypertensive model; type: functional; summary of the method: as §6
[42] = system: Rattus norvegicus; experiment: % decrease in blood pressure after 4 hours at a dose of 30 mg/kg in male rats by using Renal artery hypertensive model; type: functional; summary of the method: as §4
[43] = system: Rattus norvegicus; experiment: % decrease in blood pressure after 4 hours in male rats at a dose of 10 mg/kg by using Renal artery hypertensive model; type: functional; summary of the method: as §4

For `CCCN(Cc1ccc(-c2ccccc2-c2nnn[nH]2)cc1)c1ncccc1C(=O)O`, the Tmax [1] was 1.4 h, the Vd [2] was 0.12 L/kg and the Cmax [3] was 490 ng/mL. For the same compound, the Vd [4] was 0.04 L/kg, the “Decrease in blood pressure” value [5] was 40% and the clearance [6] was 0.07 mL/min. The Ki [7] was 0.61 nM, the “Decrease in blood pressure” value [8] was 36% and the “Decrease in blood pressure” value [9] was 22%. The “Decrease in blood pressure” value [10] was 36%, the Vd [11] was 0.04 L/kg and the “Decrease in blood pressure” value [12] was 46%. It also gave a clearance [13] of 0.07 mL/min, a Tmax [14] of 0.9 h and an AUC [15] of 90.15 µg/h/mL. For the same compound, the AUC [16] was 28.87 µg/h/mL, the “Decrease in blood pressure” value [17] was 10% and the half-life [18] was 6.6 h. The Cmax [19] was 1350 ng/mL, the “Decrease in blood pressure” value [20] was 23% and the half-life [21] was over 12 h. The bioavailability [22] was 36.3%, the Vd [23] was 0.17 L/kg and the half-life [24] was at most 12 h. It also gave a half-life [25] of 9.5 h, a bioavailability [26] of 97.2% and a half-life [27] of 7.1 h. It also gave a Cmax [28] of 9600 ng/mL, a half-life [29] of 6.9 h and a Vd [30] of 0.13 L/kg. It also gave a Vd [31] of 0.04 L/kg, a Cmax [32] of 2770 ng/mL and a half-life [33] of 5.7 h. For the same compound, the bioavailability [34] was 34.9%, the AUC [35] was 8.21 µg/h/mL and the bioavailability [36] was 97.9%. It also gave an AUC [37] of 24.44 µg/h/mL, a Tmax [38] of 1.3 h and a clearance [39] of 0.07 mL/min. The Tmax [40] was 0.9 h and the “Decrease in blood pressure” value [41] was 32%.

With `CCCN(Cc1ccc(-c2ccccc2-c2nn[nH]n2)cc1)c1nnccc1C(=O)O` the “Decrease in blood pressure” value [12] was 18% and the “Decrease in blood pressure” value [41] was 3%.

For `CCCCN(Cc1ccc(-c2ccccc2-c2nn[nH]n2)cc1)c1nc(C)ncc1C(=O)O.Cl`, the Ki [7] was 15.3 nM and the “Decrease in blood pressure” value [42] was 11%.

With `C=CCN(Cc1ccc(-c2ccccc2-c2nn[nH]n2)cc1)c1ncccc1C(=O)O` the “Decrease in blood pressure” value [12] was 31% and the “Decrease in blood pressure” value [41] was 13%.

With `CCCN(Cc1ccc(-c2ccccc2-c2nn[nH]n2)cc1)c1nc(C)ncc1C(=O)O` the Ki [7] was 2.78 nM, the “Decrease in blood pressure” value [42] was 18% and the “Decrease in blood pressure” value [43] was 15%.
